Results of several laboratories.
Each line is one published result; the experiments were not run side by side.
ALPI: Intestinal-type alkaline phosphatase (ALPI, Bos taurus, UniProt P19111)
Maob: Amine oxidase [flavin-containing] B (Maob, Rattus norvegicus, UniProt P19643)
GRM2: Metabotropic glutamate receptor 2 (GRM2, Homo sapiens, UniProt Q14416)
EPHX2: Bifunctional epoxide hydrolase 2 (EPHX2, Homo sapiens, UniProt P34913)
LCK: Tyrosine-protein kinase Lck (LCK, Homo sapiens, UniProt P06239)
NMUR1: Neuromedin-U receptor 1 (NMUR1, Homo sapiens, UniProt Q9HB89)
MAP2K4: Dual specificity mitogen-activated protein kinase kinase 4 (MAP2K4, Homo sapiens, UniProt P45985)
RET: Proto-oncogene tyrosine-protein kinase receptor Ret (RET, Homo sapiens, UniProt P07949)

SMILES | target | assay | conditions | IC50 [µM]
COc1ccc(N2CC3=C(C2=O)C(c2ccc(O)cc2)NC(=O)N3)cc1 (centres unmarked) | ALPI | enzyme activity, inhibitor, absorbance | – | 9.43
CC(=NN=C1CS(=O)(=O)N(C)c2ccccc21)c1cc(Cl)sc1Cl | Maob | enzyme activity, inhibitor, fluorescence | – | 2.58
COc1ccc(-c2cc(C(N)=O)ncc2OCc2ccnc(C)c2)c(F)c1 | GRM2 | ion flux, antagonist | – | 0.059
CC1=C(CC(=O)O)c2cc(F)ccc2/C1=C\c1ccc([S+](C)[O-])cc1 (centres unmarked) | Aldo-keto reductase family 1 member B1 (AKR1B1, Homo sapiens, UniProt P15121) | enzyme activity, inhibitor, absorbance | pH 6.2 | 0.3
COc1ccc(-c2cc(C(N)=O)ncc2OCc2ccnc(F)c2)c(F)c1 | GRM2 | ion flux, antagonist | – | 0.046
Cc1ccc2cc(C=NN=C3CS(=O)(=O)N(C)c4ccccc43)c(Cl)nc2c1 | Maob | enzyme activity, inhibitor, fluorescence | – | 1.05
CCCCCCCCN1CC2=C(C1=O)C(c1ccc(O)cc1)NC(=O)N2 (centres unmarked) | ALPI | enzyme activity, inhibitor, absorbance | – | 8.23
O=C(CCCCCCCCc1ccc(O)c(O)c1)c1c(O)cccc1O | EPHX2 | enzyme activity, inhibitor, fluorescence | – | 25.9
Cc1cnc(-c2ccc(-c3ccc(NC(=O)Nc4c(F)cc(F)cc4F)cc3F)c3c2C(=O)NC3)[nH]1 | LCK | enzyme activity, inhibitor | – | 0.0007
COc1ccc(-c2cc(C(N)=O)ncc2OCc2noc(C)n2)c(F)c1 | GRM2 | ion flux, antagonist | – | 0.158
CC(=NN=C1CS(=O)(=O)N(C)c2ccccc21)c1sccc1Br | Maob | enzyme activity, inhibitor, fluorescence | – | 3.82
O=c1cc(-c2ccc(O)c(-c3c(O)cc(O)c4c(=O)cc(-c5ccc(O)cc5)oc34)c2)oc2cc(O)cc(O)c12 | Tyrosine-protein kinase JAK2 (JAK2, Homo sapiens, UniProt O60674) | enzyme activity, inhibitor | – | 5
CC(C)C[C@H](NC(=O)[C@H](Cc1ccccc1)NC(=O)[C@H](Cc1ccc(O)cc1)NC(=O)CNC(=O)[C@H](CCCNC(=N)N)NC(=O)[C@H](CO)NC(=O)[C@H](CCC(N)=O)NC(=O)[C@H](CO)NC(=O)[C@H](C)NC(=O)[C@H](Cc1ccccc1)NC(=O)[C@@H]1CCCN1C(=O)[C@H](CO)NC(=O)[C@H](CCC(N)=O)NC(=O)[C@H](Cc1ccccc1)NC(=O)[C@H](CCC(=O)O)NC(=O)[C@H](CCC(=O)O)NC(=O)[C@H](CC(=O)O)NC(=O)[C@@H](NC(=O)[C@H](CCCNC(=N)N)NC(=O)[C@@H](N)Cc1ccccc1)C(C)C)C(=O)N[C@@H](Cc1ccccc1)C(=O)N[C@@H](CCCNC(=N)N)C(=O)N1CCC[C@H]1C(=O)N[C@@H](CCCNC(=N)N)C(=O)N[C@@H](CC(N)=O)C(N)=O | NMUR1 | ligand displacement, radioligand | cell membranes | 0.00011
CC(C)CCC[C@@H](C)[C@H]1CC[C@H]2[C@@H]3C[C@@H](NCCc4c[nH]cn4)[C@@]4(O)C[C@@H](O)CC[C@]4(C)[C@H]3CC[C@]12C | EPHX2 | enzyme activity, inhibitor | – | > 100
CC(C)(C)n1nc(-c2cnc3cc(OC4CC4)ccc3c2)c(C(N)=O)c1N | Mitogen-activated protein kinase kinase kinase 10 (MAP3K10, Homo sapiens, UniProt Q02779) | cell-free assay | – | > 10
O=C1NC2=C(C(=O)N(c3nc4ccccc4[nH]3)C2)C(c2ccc(O)cc2)N1 (centres unmarked) | ALPI | enzyme activity, inhibitor, absorbance | – | 11.3
COc1ccc(-c2cc(C(N)=O)ncc2OCc2ccnc(OC)c2)c(F)c1 | GRM2 | ion flux, antagonist | – | 0.135
Cc1ccc2nc(Cl)c(C=NN=C3CS(=O)(=O)N(C)c4ccccc43)cc2c1 | Maob | enzyme activity, inhibitor, fluorescence | – | 1.43
COc1ccc2c(Oc3ccc4c(C(=O)Nc5ccccc5N)cccc4c3)ccnc2c1 | LCK | enzyme activity, inhibitor | – | > 0.5

SMILES | target | assay | conditions | IC50 [µM]
CNC(=O)c1cc2c(Oc3ccc(NC(=O)C4(C(=O)Nc5ccc(F)cc5)CC4)cc3)ccnc2cc1OC | LCK | enzyme activity, inhibitor, radiometric | – | 0.012
CC(O)C(C)C(=O)N1CCC(NC(=O)Nc2ccc(OC(F)(F)F)c(F)c2)CC1 (centres unmarked) | EPHX2 | enzyme activity, inhibitor | – | 0.0001
O=C1NC2=C(C(=O)N(Cc3ccc(Cl)cc3)C2)C(c2ccc(O)cc2)N1 (centres unmarked) | ALPI | enzyme activity, inhibitor, absorbance | – | 5.35
COc1ccc(-c2cc(C(N)=O)ncc2OCc2cn(C)cn2)c(F)c1 | GRM2 | ion flux, antagonist | – | 0.092
CC(C)C[C@H](NC(=O)[C@H](Cc1ccccc1)NC(=O)[C@@H](N)Cc1ccc(O)cc1)C(=O)N[C@@H](Cc1ccccc1)C(=O)N[C@@H](CCCNC(=N)N)C(=O)N1CCC[C@H]1C(=O)N[C@@H](CCCNC(=N)N)C(=O)N[C@@H](CC(N)=O)C(N)=O | NMUR1 | ligand displacement, radioligand | cell membranes | 0.00066
CCC(CC12CC3CC(CC(C3)C1)C2)NC(=O)Nc1ccccc1F (centres unmarked) | EPHX2 | enzyme activity, inhibitor, fluorescence | – | 0.631
CNc1nc(C)nc(N[C@H]2CCC[C@@H](C(=O)NCc3ccc(C#N)cc3C(F)(F)F)C2)n1 | EPHX2 | enzyme activity, inhibitor | – | 0.0004
CCN1CCN(Cc2ccc(NC(=O)Nc3ccc(Oc4cc(NC)ncn4)cc3)cc2C(F)(F)F)CC1 | MAP2K4 | enzyme activity, inhibitor, ADP detection | – | 40
CCCC(CNC(=O)Nc1ccccc1F)C1C2CC3CC(C2)CC1C3 (centres unmarked) | EPHX2 | enzyme activity, inhibitor, fluorescence | – | 0.106
O=C1NC2=C(C(=O)N(c3ccc(Cl)cc3)C2)C(c2ccccc2O)N1 (centres unmarked) | ALPI | enzyme activity, inhibitor, absorbance | – | 2.94
CC/C(=N\NC(=O)C(C)Nc1ccccc1)c1ccc(O)c(C)c1O (centres unmarked) | Serine/threonine-protein kinase LATS2 (LATS2, Homo sapiens, UniProt Q9NRM7) | enzyme activity, inhibitor | – | 0.00409
CC12CC3(C)CC(C)(C1)CC(NC(=O)Nc1ccccc1F)(C2)C3 | EPHX2 | enzyme activity, inhibitor, fluorescence | – | 0.0943
O=C(Cc1ccc(Nc2ncnc3[nH]ccc23)cc1)Nc1ccc(F)c(Cl)c1 | RET | enzyme activity, inhibitor, mobility shift | – | > 20
Nc1nc(NCc2ccccc2CO)c2[nH]cnc2n1 | Methylated-DNA--protein-cysteine methyltransferase (MGMT, Homo sapiens, UniProt P16455) | enzyme activity, inhibitor | 30 min | > 1000
CN(C)CC#Cc1ccc2[nH]c3c(c2c1)-c1nc(N)ncc1CCC3 | MAP2K4 | enzyme activity, inhibitor, radiometric | – | > 10
Cn1ccc(COc2cnc(C(N)=O)cc2-c2ccc(F)cc2)n1 | GRM2 | ion flux, antagonist | – | 0.058
CN1c2ccccc2C(=NN=Cc2cc3ccc(Cl)cc3nc2Cl)CS1(=O)=O | Maob | enzyme activity, inhibitor, fluorescence | – | 1.21
COc1ccc(N2CC3=C(C2=O)C(c2ccccc2O)NC(=O)N3)cc1 (centres unmarked) | ALPI | enzyme activity, inhibitor, absorbance | – | 4.87
Cc1ccc(C(=O)Nc2ccc(Oc3cc4cnn(C)c4cc3-c3cn[nH]c3)c(F)c2)c(=O)n1-c1ccc(F)cc1 | RET | enzyme activity, inhibitor | – | 0.59
